According to ChEMBL document CHEMBL4819086, “Discovery of neuroprotective agents that inhibit human prolyl hydroxylase PHD2” (Bioorg Med Chem, 2021):

What was measured:
Egl nine homolog 1 = Egl nine homolog 1 (Homo sapiens, UniProt Q9GZT9); assay: Inhibition of recombinant human PHD2 (181 to 426 residues) using DLDLEMLAPYIPMDDDFQL peptide as substrate preincubated for 15 mins followed by substrate addition and measured after 15 mins by Q-TOF mass spectrometric analysis
Summary of the method: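 Catalytic domain tPHD2 181–426 at 150 nM final in 50 mM Tris.Cl pH 7.5, 50 mM NaCl, with 0.5% DMSO. Substrate is CODD peptide (C-terminal amide). Enzyme equilibrated with compound for 15 min, then substrate with 2-oxoglutarate added and reacted for 15 min. Hydroxylated product measured by C4 SPE-MS. 11-point 3-fold titrations, normalised to no-enzyme control, IC50 by non-linear regression.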

SH-SY5Y [1] = assay: Neuroprotective activity against H2O2-induced oxidative stress in human SH-SY5Y cells assessed as reduction in rate of cell death pretreated for 2 hrs followed by H2O2 challenge by phase contrast microscopic analysis; assay type: functional, cell-based
Summary of the method: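 SH-SY5Y cells pretreated with compound for 2 h (3–10 or 10–50 µM), then given 50 µM H2O2. Dead cells counted manually on phase-contrast images. Mean ± SEM from 4 separate cultures, one-way ANOVA with Dunnett's test.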

SH-SY5Y [2] = assay: Cytotoxicity against human SH-SY5Y cells assessed as reduction in cell viability upto 100 uM incubated for 24 hrs by MTT assay; assay type: cell-based
Summary of the method: (§1)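 SH-SY5Y neuroblastoma cells, undifferentiated, grown in DMEM/F12 (43.5% each) with 10% FBS, pyruvate and glutaMAX at 37 C, 5% CO2. Cells harvested at 85–95% confluence and seeded for MTT, treated over 1–100 µM. MTT (0.1 mg/mL) added for 3 h at 37 C. Formazan dissolved in DMSO and read at 570 nm. Normalised to MEM vehicle (100%) and 0.25% triton X-100 (0%) controls.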

SH-SY5Y [3] = assay: Cytotoxicity against human SH-SY5Y cells assessed as reduction in cell viability at 100 uM incubated for 24 hrs by MTT assay; assay type: cell-based; summary of the method: as §1

Egl nine homolog 1, sequence (Q9GZT9 whole entry, the tested form may be a part): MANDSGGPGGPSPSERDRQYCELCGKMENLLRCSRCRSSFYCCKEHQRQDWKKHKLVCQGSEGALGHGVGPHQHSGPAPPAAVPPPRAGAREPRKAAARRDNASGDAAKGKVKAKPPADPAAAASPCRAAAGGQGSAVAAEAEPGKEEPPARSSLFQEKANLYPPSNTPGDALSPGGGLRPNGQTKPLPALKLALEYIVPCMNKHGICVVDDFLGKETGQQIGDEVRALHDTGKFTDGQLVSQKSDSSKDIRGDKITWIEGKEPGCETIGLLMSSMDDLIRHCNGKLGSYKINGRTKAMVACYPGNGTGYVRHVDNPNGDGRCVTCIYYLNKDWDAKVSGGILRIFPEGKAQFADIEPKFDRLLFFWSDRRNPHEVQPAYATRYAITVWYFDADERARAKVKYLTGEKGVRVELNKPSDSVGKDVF

Row | IC50 (Egl nine homolog 1) [µM] | SMILES | further results
1 | 4.09 | Cc1nc(Sc2ncccc2C(=O)O)n[nH]1 | Activity (SH-SY5Y [1]): Dose-Dependent Effect; Activity (SH-SY5Y [2]): Non-Toxic
2 | 26 | Cc1ccc(-n2nc3c(SCC(=O)O)nnc(C)c3c2C)cc1 | Activity (SH-SY5Y [1]): Dose-Dependent Effect; Activity (SH-SY5Y [3]): Toxic
3 | > 100 | Cn1nc(C(=O)Nc2ccccc2Cl)cc1C(=O)O | 
4 | > 100 | O=C(Nc1ccccc1-c1nc2ccccc2c(=O)o1)C(F)(F)F | 
5 | > 100 | C=CCN(CC=C)Cc1c(C)nc2ccccc2c1O | 
6 | > 100 | COCc1cc(O)nc(Nc2nc(C)c3ccc(C)cc3n2)n1 | 
7 | > 100 | COc1cccc(NC(=O)COc2ccccc2P(=O)(O)O)c1 | 
8 | > 100 | CC(C)c1nc2cc(NC(=O)CCn3cnnn3)ccc2n1C | 

The next lines start with the compound.

Row | SMILES | IC50 (Egl nine homolog 1) [µM] | further results
9 | O=C(O)CCCN1C(=O)[C@@H]2[C@H](C1=O)[C@H]1C=C[C@@H]2C1 | > 100 | 
10 | COC(=O)c1c(NC(=O)C2C(C(=O)O)[C@@H]3C=C[C@H]2CC3)sc(C)c1C (stereo partly specified) | 77.7 | 
11 | Cc1cc(NC(=O)c2nn(C)c(C)c2[N+](=O)[O-])no1 | > 100 | 
12 | O=C1c2ccc3c4c(ccc(c24)C(=O)N1NC(=O)C(F)(F)F)CC3 | > 100 | 
13 | Cc1c(Br)c(C(=O)Nc2ccc(Cl)cc2C(F)(F)F)nn1C | > 100 | 
14 | O=S(=O)(Nc1cc(C(F)(F)F)ccc1Cl)c1cccc2cccnc12 | > 100 | 
15 | O=C(CCn1cnnn1)N1CCC(O)(c2cccc(C(F)(F)F)c2)CC1 | > 100 | 
16 | CSCCC(CO)NC(=O)Cn1nc(-n2nc(C)cc2C)ccc1=O (stereo unspecified) | > 100 | 
17 | O=C(O)c1cccc(NS(=O)(=O)c2cccc3cccnc23)c1 | > 100 | 
